The values that follow come from ChEMBL document CHEMBL1135207, “Novel route to the synthesis of peptides containing 2-amino-1'-hydroxymethyl ketones and their application as cathepsin K inhibitors” (Bioorg Med Chem Lett, 2002).

Assay [1] addresses Cathepsin B (Homo sapiens, UniProt P07858). Kind of assay: Binding affinity against cathepsin B.
Assay [2] concerns the target T1, Cathepsin K (Homo sapiens, UniProt P43235).
T1 sequence (P43235 whole entry): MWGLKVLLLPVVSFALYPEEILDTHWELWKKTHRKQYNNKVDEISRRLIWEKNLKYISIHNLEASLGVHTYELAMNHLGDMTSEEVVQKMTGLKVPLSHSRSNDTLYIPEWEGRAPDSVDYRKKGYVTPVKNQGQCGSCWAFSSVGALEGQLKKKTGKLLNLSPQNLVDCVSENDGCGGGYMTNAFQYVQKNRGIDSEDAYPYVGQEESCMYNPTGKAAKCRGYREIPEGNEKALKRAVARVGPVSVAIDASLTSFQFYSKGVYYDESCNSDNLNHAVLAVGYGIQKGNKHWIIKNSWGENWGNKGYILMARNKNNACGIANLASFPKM
Kind of assay: Binding affinity against cathepsin K.

Assay [3] concerns the target Cathepsin S (Homo sapiens, UniProt P25774). The assay can be described thus: Binding affinity of compound was evaluated against cathepsin S.
In assay [4] the target is Procathepsin L (Homo sapiens, UniProt P07711). The assay can be described thus: Binding affinity of compound was evaluated against cathepsin L. In a few lines: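 Then Z-Phe-Arg-AMC 10 µM (at Km) added. AMC release followed kinetically (ex355/em460) at room temperature, with inhibitor-free controls. Apparent Ki by Morrison or Henderson tight-binding fit.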
Procathepsin L, sequence (P07711 whole entry): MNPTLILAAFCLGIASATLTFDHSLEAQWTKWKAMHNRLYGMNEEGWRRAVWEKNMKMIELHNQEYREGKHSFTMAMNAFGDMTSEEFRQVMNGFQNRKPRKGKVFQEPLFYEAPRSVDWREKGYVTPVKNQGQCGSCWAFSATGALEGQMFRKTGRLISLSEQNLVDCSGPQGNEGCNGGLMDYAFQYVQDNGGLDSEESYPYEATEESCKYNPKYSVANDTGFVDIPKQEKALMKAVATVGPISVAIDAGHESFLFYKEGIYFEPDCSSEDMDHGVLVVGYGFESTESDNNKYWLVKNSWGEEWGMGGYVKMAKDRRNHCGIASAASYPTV

The Ki is the equilibrium dissociation constant of an inhibitor or competing ligand from its target. Read a low Ki as higher affinity.

Cathepsin S, sequence (P25774 whole entry): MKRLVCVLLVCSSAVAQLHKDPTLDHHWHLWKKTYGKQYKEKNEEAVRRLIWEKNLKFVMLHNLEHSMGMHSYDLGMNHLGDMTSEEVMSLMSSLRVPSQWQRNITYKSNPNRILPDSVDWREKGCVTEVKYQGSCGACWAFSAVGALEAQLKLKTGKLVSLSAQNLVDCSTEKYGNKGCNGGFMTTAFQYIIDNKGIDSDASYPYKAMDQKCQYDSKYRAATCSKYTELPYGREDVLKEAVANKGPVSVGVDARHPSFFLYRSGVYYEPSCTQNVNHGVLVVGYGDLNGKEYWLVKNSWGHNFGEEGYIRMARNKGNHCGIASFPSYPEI

For the compound `COCC(=O)[C@H](CCc1ccccc1)NC(=O)[C@H](CC(C)C)NC(=O)OCc1ccccc1`, the Ki in assay [1] is greater than 150 µM; in assay [2], 0.607 µM; in assay [3] it was 1.96 µM; in assay [4], 22.3 µM.
As to `CC(C)C[C@H](NC(=O)OCc1ccccc1)C(=O)N[C@@H](CCc1ccccc1)C(=O)COCc1ccccc1`, the Ki in assay [1] was determined as 119 µM; in assay [2] it was 1 µM; in assay [3], 0.451 µM; in assay [4] it was 6.34 µM.
`CC(C)C[C@H](NC(=O)c1ccc(CN)cc1)C(=O)N[C@@H](CCc1ccccc1)C(=O)CO`: the Ki in assay [1] came to 1.95 µM; in assay [2] it was 0.003 µM; in assay [3], 0.046 µM; in assay [4] it was 0.017 µM.
The like results for `CCOCC(=O)[C@H](CCc1ccccc1)NC(=O)[C@H](CC(C)C)NC(=O)OCc1ccccc1` were, in that order, greater than 150 µM, 0.947 µM, 4.5 µM and 16.7 µM.
Take `CCCC[C@H](NC(=O)[C@@H](NC(=O)c1ccc(CN)cc1)C(C)CC)C(=O)CO` (some centres not stated): the inhibition constant (Ki) in assay [1] worked out at 1.25 µM; in assay [2], 0.02 µM; in assay [3], 0.46 µM; in assay [4], 0.13 µM.
For the compound `CCC(C)[C@H](NC(=O)c1cccc(C(N)=O)c1)C(=O)N[C@@H](CCc1ccccc1)C(=O)CO` (some centres not stated), the inhibitory constant (Ki) came to 1.44 µM in assay [1], 0.111 µM in assay [2], 0.088 µM in assay [3] and 0.79 µM in assay [4].
On to `CC(C)C[C@H](NC(=O)OCc1ccccc1)C(=O)N[C@@H](CCc1ccccc1)C(=O)CO`, for which the inhibition constant (Ki) came out at 34.7 µM in assay [1], 0.025 µM in assay [2], 0.188 µM in assay [3] and 0.64 µM in assay [4].
For `CCC(C)[C@H](NC(=O)c1cccc(CN)c1)C(=O)N[C@@H](CCc1ccccc1)C(=O)CO` (some centres not stated), the Ki worked out at 0.27 µM in assay [1], 0.004 µM in assay [2], 0.18 µM in assay [3] and 0.081 µM in assay [4].
With `CC(=O)[C@H](CCc1ccccc1)NC(=O)[C@H](CC(C)C)NC(=O)OCc1ccccc1`, the values for the Ki in assay [1] and in assay [2] were 519 µM and 1.44 µM, respectively.
As to `CCCC[C@H](NC(=O)[C@@H](NC(=O)c1cccc(C(N)=O)c1)C(C)CC)C(=O)CO` (some centres not stated), the inhibition constant Ki was determined as 1.14 µM in assay [1], 0.11 µM in assay [2], 0.11 µM in assay [3] and 0.76 µM in assay [4].
With `CCC(C)[C@H](NC(=O)OCc1ccccc1)C(=O)N[C@@H](CCc1ccccc1)C(=O)CO` (some centres not stated), the Ki in assay [1] is 32.2 µM; in assay [2], 0.067 µM; in assay [3] it was 0.811 µM; in assay [4], 3 µM.
